Measured values: ChEMBL document CHEMBL1158122, “Anti-inflammatory, anti-tumor-promoting, and cytotoxic activities of constituents of marigold (Calendula officinalis) flowers” (J Nat Prod, 2006)

Assays:
[1] = test system: NCI-H322M; test: Cytotoxicity against human NCI-H322M cells after 48 hrs by SRB assay; assay type: functional
[2] = test system: NCI-H460; test: Cytotoxicity against human NCI-H460 cells after 48 hrs by SRB assay; assay type: functional; conditions: NCI-H460, 48 h
[3] = test system: COLO 205; test: Cytotoxicity against human COLO205 cells after 48 hrs by SRB assay; assay type: functional; conditions: COLO 205, 48 h
[4] = test system: HCC 2998; test: Cytotoxicity against human HCC2998 cells after 48 hrs by SRB assay; assay type: functional; conditions: HCC 2998, 48 h
[5] = Cytotoxicity against human HCT 116 cells after 48 hrs by SRB assay; assay type: functional; conditions: HCT-116, 48 h
[6] = test system: HT-29; test: Cytotoxicity against human HT-29 cells after 48 hrs by SRB assay; assay type: functional; conditions: HT-29, 48 h
[7] = test system: KM12; test: Cytotoxicity against human KM12 cells after 48 hrs by SRB assay; assay type: functional; conditions: KM12, 48 h
[8] = test system: SW-620; test: Cytotoxicity against human SW620 cells after 48 hrs by SRB assay; assay type: functional; conditions: SW-620, 48 h
[9] = test system: SF-268; test: Cytotoxicity against human SF-268 cells after 48 hrs by SRB assay; assay type: functional; conditions: SF-268, 48 h
[10] = test system: SF-295; test: Cytotoxicity against human SF-295 cells after 48 hrs by SRB assay; assay type: functional; conditions: SF-295, 48 h
[11] = test system: SNB-19; test: Cytotoxicity against human SNB-19 cells after 48 hrs by SRB assay; assay type: functional; conditions: SNB-19, 48 h
[12] = test system: U-251; test: Cytotoxicity against human U251 cells after 48 hrs by SRB assay; assay type: functional; conditions: U-251, 48 h
In short: (§1)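 Tested in the NCI panel of 60 human tumour cell lines covering lung, colon, melanoma, renal, ovarian, breast and leukaemia. At least five concentrations were run in 10-fold dilutions starting from 10^-4 M. Exposure was continuous for 48 h. Growth or viability was estimated by sulforhodamine B protein staining, and GI50 values were reported.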

[13] = test system: LOX IMVI; test: Cytotoxicity against human LOX IMVI cells after 48 hrs by SRB assay; assay type: functional
[14] = test system: Malme-3M; test: Cytotoxicity against human MALME-3M cells after 48 hrs by SRB assay; assay type: functional
[15] = test system: SK-MEL-2; test: Cytotoxicity against human SK-MEL-2 cells after 48 hrs by SRB assay; assay type: functional; conditions: SK-MEL-2, 48 h
[16] = Cytotoxicity against human SK MEL28 cells after 48 hrs by SRB assay; assay type: functional; conditions: SK-MEL-28, 48 h
[17] = test system: SK-MEL-5; test: Cytotoxicity against human SK-MEL-5 cells after 48 hrs by SRB assay; assay type: functional; conditions: SK-MEL-5, 48 h
[18] = test system: UACC-257; test: Cytotoxicity against human UACC-257 cells after 48 hrs by SRB assay; assay type: functional; conditions: UACC-257, 48 h; in short: as §1
[19] = test system: UACC-62; test: Cytotoxicity against human UACC-62 cells after 48 hrs by SRB assay; assay type: functional; conditions: UACC-62, 48 h; in short: as §1
[20] = test system: IGROV-1; test: Cytotoxicity against human IGROV1 cells after 48 hrs by SRB assay; assay type: functional; conditions: IGROV-1, 48 h
[21] = test system: OVCAR-3; test: Cytotoxicity against human OVCAR-3 cells after 48 hrs by SRB assay; assay type: functional; conditions: OVCAR-3, 48 h
[22] = test system: OVCAR-5; test: Cytotoxicity against human OVCAR5 cells after 48 hrs by SRB assay; assay type: functional; conditions: OVCAR-5, 48 h
[23] = test system: OVCAR-8; test: Cytotoxicity against human OVCAR8 cells after 48 hrs by SRB assay; assay type: functional; conditions: OVCAR-8, 48 h
[24] = test system: 786-0; test: Cytotoxicity against human 786-0 cells after 48 hrs by SRB assay; assay type: functional; conditions: 786-0, 48 h
[25] = test system: NCI-H23; test: Cytotoxicity against human NCI-H23 cells after 48 hrs by SRB assay; assay type: functional; conditions: NCI-H23, 48 h
[26] = test system: CAKI-1; test: Cytotoxicity against human Caki-1 cells after 48 hrs by SRB assay; assay type: functional; conditions: CAKI-1, 48 h
[27] = test system: RXF 393; test: Cytotoxicity against human […] cells after 48 hrs by SRB assay; assay type: functional; conditions: RXF 393, 48 h
[28] = test system: SN12C; test: Cytotoxicity against human SN12C cells after 48 hrs by SRB assay; assay type: functional
[29] = test system: TK-10; test: Cytotoxicity against human TK-10 cells after 48 hrs by SRB assay; assay type: functional; conditions: TK-10, 48 h; in short: as §1
[30] = test system: UO-31; test: Cytotoxicity against human UO-31 cells after 48 hrs by SRB assay; assay type: functional; conditions: UO-31, 48 h; in short: as §1
[31] = test system: PC-3; test: Cytotoxicity against human PC-3 cells after 48 hrs by SRB assay; assay type: functional; conditions: PC-3, 48 h
[32] = test system: MCF7; test: Cytotoxicity against human MCF7 cells after 48 hrs by SRB assay; assay type: functional; conditions: MCF7, 48 h
[33] = test system: NCI/ADR-RES; test: Cytotoxicity against human NCI/ADR-RES cells after 48 hrs by SRB assay; assay type: functional
[34] = test system: MDA-MB-231; test: Cytotoxicity against human MDA-MB-231 cells after 48 hrs by SRB assay; assay type: functional; conditions: MDA-MB-231, 48 h
[35] = Cytotoxicity against human Hs 578T cells after 48 hrs by SRB assay; assay type: functional
[36] = test system: MDA-MB-435; test: Cytotoxicity against human MDA-MB-435 cells after 48 hrs by SRB assay; assay type: functional; conditions: MDA-MB-435, 48 h
[37] = test system: BT-549; test: Cytotoxicity against human BT-549 cells after 48 hrs by SRB assay; assay type: functional; conditions: BT-549, 48 h
[38] = test system: T47D; test: Cytotoxicity against human T47D cells after 48 hrs by SRB assay; assay type: functional; in short: as §1
[39] = test system: HCT-15; test: Cytotoxicity against human HCT-15 cells after 48 hrs by SRB assay; assay type: functional; conditions: HCT-15, 48 h
[40] = test system: Raji; test: Inhibition of TPA-induced EBV-early antigen activation in human Raji cells at 1000 molar ratio relative to TPA; assay type: cell-based; parameters: scale not given: the % may be the effect or the level left; conditions: human gammaherpesvirus 4
[41] = test system: Raji; test: Inhibition of TPA-induced EBV-early antigen activation in human Raji cells at 500 molar ratio relative to TPA; assay type: cell-based; parameters: scale not given: the % may be the effect or the level left; conditions: human gammaherpesvirus 4
[42] = test system: Raji; test: Inhibition of TPA-induced EBV-early antigen activation in human Raji cells at 100 molar ratio relative to TPA; assay type: cell-based; parameters: scale not given: the % may be the effect or the level left; conditions: human gammaherpesvirus 4
[43] = test system: Raji; test: Inhibition of TPA-induced EBV-early antigen activation in human Raji cells at 10 molar ratio relative to TPA; assay type: cell-based; parameters: scale not given: the % may be the effect or the level left; conditions: human gammaherpesvirus 4
[44] = Inhibition of TPA-induced EBV-early antigen activation in human Raji cells relative to TPA; assay type: cell-based, human gammaherpesvirus 4
[45] = Cytotoxicity against human Raji cells assessed as cell viability at 1000 molar ratio; assay type: cell-based; conditions: read-out: Activity
In short: (§2)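 Raji cells were treated with 32 pmol TPA to induce EBV early antigen activation. The test agent was added at 10, 100, 500 or 1000 mol ratio relative to TPA, and Raji cell viability was measured alongside EA activation.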

[46] = Cytotoxicity against human Raji cells assessed as cell viability at 500 molar ratio; assay type: cell-based; conditions: read-out: Activity; in short: as §2
[47] = Cytotoxicity against human Raji cells assessed as cell viability at 100 molar ratio; assay type: cell-based; conditions: read-out: Activity; in short: as §2
[48] = Cytotoxicity against human Raji cells assessed as cell viability at 10 molar ratio; assay type: cell-based; conditions: read-out: Activity; in short: as §2
[49] = test system: Mus musculus; test: Antiinflammatory activity against TPA-induced ear edema in mouse; assay type: functional
In short: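 Specific-pathogen-free female ICR mice were housed five per cage at 24 ± 2 °C. Inflammation was induced on the ear with TPA at 1 µg/ear, and the test agent was applied per ear. Ear edema inhibition was expressed as ID50 in mg per ear.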

[50] = test system: HL-60; test: Cytotoxicity against human HL-60 cells after 48 hrs by SRB assay; assay type: functional; conditions: HL-60, 48 h
[51] = test system: CCRF-CEM; test: Cytotoxicity against human CCRF-CEM cells after 48 hrs by SRB assay; assay type: functional
[52] = test system: K562; test: Cytotoxicity against human K-562 cells after 48 hrs by SRB assay; assay type: functional; conditions: K562, 48 h
[53] = test system: MOLT-4; test: Cytotoxicity against human MOLT-4 cells after 48 hrs by SRB assay; assay type: functional; conditions: MOLT-4, 48 h
[54] = test system: RPMI-8226; test: Cytotoxicity against human RPMI8226 cells after 48 hrs by SRB assay; assay type: functional; conditions: RPMI-8226, 48 h
[55] = test system: A549; test: Cytotoxicity against human A549 cells after 48 hrs by SRB assay; assay type: functional; conditions: A549, 48 h
[56] = test system: EKVX; test: Cytotoxicity against human EKVX cells after 48 hrs by SRB assay; assay type: functional
[57] = test system: HOP-62; test: Cytotoxicity against human HOP-62 cells after 48 hrs by SRB assay; assay type: functional; conditions: HOP-62, 48 h
[58] = test system: HOP-92; test: Cytotoxicity against human HOP-92 cells after 48 hrs by SRB assay; assay type: functional; conditions: HOP-92, 48 h
[59] = test system: NCI-H226; test: Cytotoxicity against human NCI-H226 cells after 48 hrs by SRB assay; assay type: functional; conditions: NCI-H226, 48 h
[60] = test system: ACHN; test: Cytotoxicity against human ACHN cells after 48 hrs by SRB assay; assay type: functional

CCCCOC(=O)[C@H]1O[C@@H](O[C@H]2CC[C@]3(C)[C@H]4CC=C5[C@@H]6CC(C)(C)CC[C@]6(C(=O)O[C@@H]6O[C@H](CO)[C@@H](O)[C@H](O)[C@H]6O)CC[C@@]5(C)[C@]4(C)CC[C@H]3C2(C)C)[C@H](O)[C@@H](O)[C@@H]1O
GI50 [1]: 4.08 µM
GI50 [2]: 2510 nM
GI50 [3]: 1360 nM
GI50 [4]: 890 nM
GI50 [5]: 1120 nM
GI50 [6]: 2070 nM
GI50 [7]: 2080 nM
GI50 [8]: 1930 nM
GI50 [9]: 2170 nM
GI50 [10]: 2560 nM
GI50 [11]: 1440 nM
GI50 [12]: 1060 nM
GI50 [13]: 810 nM
GI50 [14]: 1470 nM
GI50 [15]: 1850 nM
GI50 [16]: 2600 nM
GI50 [17]: 930 nM
GI50 [18]: 4.18 µM
GI50 [19]: 890 nM
GI50 [20]: 1700 nM
GI50 [21]: 3.27 µM
GI50 [22]: 3.07 µM
GI50 [23]: 4.28 µM
GI50 [24]: 1560 nM
GI50 [25]: 1480 nM
GI50 [26]: 17.2 µM
GI50 [27]: 1650 nM
GI50 [28]: 1390 nM
GI50 [29]: 1850 nM
GI50 [30]: 12.7 µM
GI50 [31]: 1260 nM
GI50 [32]: 1600 nM
GI50 [33]: > 50 µM
GI50 [34]: 1150 nM
GI50 [35]: 1620 nM
GI50 [36]: 2520 nM
GI50 [37]: 1700 nM
GI50 [38]: 1750 nM
GI50 [39]: 6.73 µM
Activity [40]: 10.1%
Activity [41]: 48.1%
Activity [42]: 70%
Activity [43]: 100%
IC50 [44]: 479 molar ratio
viability at 1000 molar ratio [45]: 70%
viability at 500 molar ratio [46]: > 80%
viability at 100 molar ratio [47]: > 80%
viability at 10 molar ratio [48]: > 80%
ID50 [49]: 0.07 mg
GI50 [50]: 1210 nM
GI50 [51]: 23.1 µM
GI50 [52]: 1580 nM
GI50 [53]: 1000 nM
GI50 [54]: 780 nM
GI50 [55]: 1830 nM
GI50 [56]: 3.39 µM
GI50 [57]: 2220 nM
GI50 [58]: 1040 nM
GI50 [59]: 1490 nM
GI50 [60]: 6.29 µM
